“And” between values parts separate entries of the source, which are not always exact repeats. Identical values can stand only once.
Experiments:
Test in all cases: Inside-out patch-clamp of CFTR currents in transfected CHO cells
Format in all cases: cell-based
N1138Y/G551D-CFTR = N1138Y/G551D-CFTR (Homo sapiens, UniProt P13569, G551D/N1138Y)
How it was run: (§1)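 CFTR construct and GFP plasmid cotransfected into CHO cells, held at 27°C for 2–6 d. Inside-out patches at room temperature, −30 mV, NMDG-Cl solutions at pH 7.4. Channels preactivated with 25 IU PKA plus 2 mM MgATP, then test compound (max 40 µM) applied in 2 mM ATP. ATP-subtracted steady-state currents normalized to the 3 µM response in the same patch. Hill fit with base 0 and maximum 1; EC50 ± SD of fit; 3–7 patches per point.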

S364A-CFTR = S364A-CFTR (Homo sapiens, UniProt P13569, S364A)
Sequence of S364A-CFTR (P13569 whole entry S364A): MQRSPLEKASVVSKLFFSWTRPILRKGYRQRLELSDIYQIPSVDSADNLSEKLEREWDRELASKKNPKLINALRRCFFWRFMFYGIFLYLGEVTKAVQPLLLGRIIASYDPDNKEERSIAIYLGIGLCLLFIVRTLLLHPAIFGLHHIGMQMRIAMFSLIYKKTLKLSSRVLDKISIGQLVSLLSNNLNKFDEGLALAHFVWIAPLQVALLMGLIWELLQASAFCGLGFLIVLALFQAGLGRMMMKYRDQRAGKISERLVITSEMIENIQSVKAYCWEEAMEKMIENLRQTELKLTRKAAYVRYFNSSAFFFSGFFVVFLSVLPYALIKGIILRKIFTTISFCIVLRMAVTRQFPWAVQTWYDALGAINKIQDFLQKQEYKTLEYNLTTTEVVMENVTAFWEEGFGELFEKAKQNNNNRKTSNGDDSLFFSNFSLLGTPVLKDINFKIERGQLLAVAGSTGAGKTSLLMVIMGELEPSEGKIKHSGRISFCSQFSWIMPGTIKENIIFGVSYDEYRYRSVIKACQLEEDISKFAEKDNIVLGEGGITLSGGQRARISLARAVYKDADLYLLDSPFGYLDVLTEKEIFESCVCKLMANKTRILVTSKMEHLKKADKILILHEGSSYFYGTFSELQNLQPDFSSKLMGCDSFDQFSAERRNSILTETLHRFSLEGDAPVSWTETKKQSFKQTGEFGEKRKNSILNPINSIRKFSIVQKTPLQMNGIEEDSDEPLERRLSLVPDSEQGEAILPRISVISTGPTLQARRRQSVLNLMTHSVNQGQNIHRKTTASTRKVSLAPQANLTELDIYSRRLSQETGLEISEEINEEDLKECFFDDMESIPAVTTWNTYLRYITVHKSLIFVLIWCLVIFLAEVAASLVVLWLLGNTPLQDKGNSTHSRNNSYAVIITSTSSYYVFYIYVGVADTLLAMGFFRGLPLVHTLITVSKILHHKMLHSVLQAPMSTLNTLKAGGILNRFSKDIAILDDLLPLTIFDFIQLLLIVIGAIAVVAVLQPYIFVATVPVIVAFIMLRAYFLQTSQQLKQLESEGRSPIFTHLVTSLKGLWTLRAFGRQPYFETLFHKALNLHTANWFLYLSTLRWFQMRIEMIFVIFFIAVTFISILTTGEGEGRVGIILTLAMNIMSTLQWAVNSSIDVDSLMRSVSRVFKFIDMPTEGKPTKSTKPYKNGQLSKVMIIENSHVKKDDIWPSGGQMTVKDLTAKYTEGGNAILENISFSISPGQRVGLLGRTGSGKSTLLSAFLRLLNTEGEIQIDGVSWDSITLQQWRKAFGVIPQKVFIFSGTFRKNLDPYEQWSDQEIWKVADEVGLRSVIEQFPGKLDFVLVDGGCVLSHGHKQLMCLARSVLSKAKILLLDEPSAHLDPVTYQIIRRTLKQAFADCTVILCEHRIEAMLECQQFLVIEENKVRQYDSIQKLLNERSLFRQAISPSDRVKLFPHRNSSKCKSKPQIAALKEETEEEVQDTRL
How it was run: as §1

R347C-CFTR = R347C-CFTR (Homo sapiens, UniProt P13569, R347C)
Sequence of R347C-CFTR (P13569 whole entry R347C): as the sequence (P13569 whole entry S364A) above, with R347C, A364S counted along it
How it was run: (§2)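 Channels in ATP exposed to test compound at pH 7.4; percent change of mean current scored. Perfusate then switched to pH 5.5, with or without prior compound exposure at pH 7.4. Fold increase taken as peak current at pH 5.5 divided by mean current at pH 7.4.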

S1141K/G551D-CFTR = S1141K/G551D-CFTR (Homo sapiens, UniProt P13569, G551D/S1141K)
Sequence of S1141K/G551D-CFTR (P13569 whole entry G551D/S1141K): as the sequence (P13569 whole entry S364A) above, with A364S, G551D, S1141K counted along it
How it was run: as §1

Y304T-CFTR = Y304T-CFTR (Homo sapiens, UniProt P13569, Y304T)
Sequence of Y304T-CFTR (P13569 whole entry Y304T, the tested form may be a part): as the sequence (P13569 whole entry S364A) above, with Y304T, A364S counted along it
How it was run: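 Relaxation assay: PKA-preactivated channels in 2 mM ATP at −30 mV exposed to test compound through a fast three-barrel perfusion system (dead time ∼30 ms). Current decay after sudden removal of 3 µM compound fitted with a single exponential to give relaxation time constant τ.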

S1141T/G551D-CFTR = S1141T/G551D-CFTR (Homo sapiens, UniProt P13569, G551D/S1141T)
Sequence of S1141T/G551D-CFTR (P13569 whole entry G551D/S1141T): as the sequence (P13569 whole entry S364A) above, with A364S, G551D, S1141T counted along it
How it was run: as §1

S1141R/G551D-CFTR = S1141R/G551D-CFTR (Homo sapiens, UniProt P13569, G551D/S1141R)
Sequence of S1141R/G551D-CFTR (P13569 whole entry G551D/S1141R): as the sequence (P13569 whole entry S364A) above, with A364S, G551D, S1141R counted along it
How it was run: as §1

K190A-CFTR = K190A-CFTR (Homo sapiens, UniProt P13569, K190A)
Sequence of K190A-CFTR (P13569 whole entry K190A): as the sequence (P13569 whole entry S364A) above, with K190A, A364S counted along it
How it was run: as §1

D924A-CFTR = D924A-CFTR (Homo sapiens, UniProt P13569, D924A)
Sequence of D924A-CFTR (P13569 whole entry D924A): as the sequence (P13569 whole entry S364A) above, with A364S, D924A counted along it
How it was run: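 No macroscopic currents were obtained, so single-channel recordings were used: less plasmid, recorded within 2 d, 4–5 MΩ pipettes, patch held at −50 mV. Channels activated with PKA plus ATP, then PKA removed in 2 mM ATP. Activity at 3 and 20 µM test compound compared with basal activity in 2 mM ATP.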

N1138L/G551D-CFTR = N1138L/G551D-CFTR (Homo sapiens, UniProt P13569, G551D/N1138L)
Sequence of N1138L/G551D-CFTR (P13569 whole entry G551D/N1138L): as the sequence (P13569 whole entry S364A) above, with A364S, G551D, N1138L counted along it
How it was run: as §1

[1] = target: R347S-CFTR (ΔR-CFTR background) (Homo sapiens, UniProt P13569, R347S); conditions: pH 7.4
Sequence of R347S-CFTR (ΔR-CFTR background) (P13569 1-633 R347S limits assumed): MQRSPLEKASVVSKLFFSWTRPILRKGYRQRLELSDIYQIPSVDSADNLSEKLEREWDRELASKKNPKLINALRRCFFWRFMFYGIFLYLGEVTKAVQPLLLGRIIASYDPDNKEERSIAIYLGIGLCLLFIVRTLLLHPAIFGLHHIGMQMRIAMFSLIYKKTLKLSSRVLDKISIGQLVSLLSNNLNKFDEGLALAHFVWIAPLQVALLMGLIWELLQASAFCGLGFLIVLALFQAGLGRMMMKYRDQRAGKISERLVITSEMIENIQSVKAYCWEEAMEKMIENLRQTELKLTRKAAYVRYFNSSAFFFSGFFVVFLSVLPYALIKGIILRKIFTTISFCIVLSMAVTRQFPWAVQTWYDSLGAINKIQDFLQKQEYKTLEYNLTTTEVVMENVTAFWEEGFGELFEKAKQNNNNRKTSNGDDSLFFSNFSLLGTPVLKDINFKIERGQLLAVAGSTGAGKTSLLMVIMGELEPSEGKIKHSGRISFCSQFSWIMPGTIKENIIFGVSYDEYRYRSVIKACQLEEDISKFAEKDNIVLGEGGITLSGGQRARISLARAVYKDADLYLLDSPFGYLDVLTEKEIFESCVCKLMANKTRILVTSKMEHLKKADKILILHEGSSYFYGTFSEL
Sequence of R347S-CFTR (ΔR-CFTR background) (P13569 837-1480 limits assumed): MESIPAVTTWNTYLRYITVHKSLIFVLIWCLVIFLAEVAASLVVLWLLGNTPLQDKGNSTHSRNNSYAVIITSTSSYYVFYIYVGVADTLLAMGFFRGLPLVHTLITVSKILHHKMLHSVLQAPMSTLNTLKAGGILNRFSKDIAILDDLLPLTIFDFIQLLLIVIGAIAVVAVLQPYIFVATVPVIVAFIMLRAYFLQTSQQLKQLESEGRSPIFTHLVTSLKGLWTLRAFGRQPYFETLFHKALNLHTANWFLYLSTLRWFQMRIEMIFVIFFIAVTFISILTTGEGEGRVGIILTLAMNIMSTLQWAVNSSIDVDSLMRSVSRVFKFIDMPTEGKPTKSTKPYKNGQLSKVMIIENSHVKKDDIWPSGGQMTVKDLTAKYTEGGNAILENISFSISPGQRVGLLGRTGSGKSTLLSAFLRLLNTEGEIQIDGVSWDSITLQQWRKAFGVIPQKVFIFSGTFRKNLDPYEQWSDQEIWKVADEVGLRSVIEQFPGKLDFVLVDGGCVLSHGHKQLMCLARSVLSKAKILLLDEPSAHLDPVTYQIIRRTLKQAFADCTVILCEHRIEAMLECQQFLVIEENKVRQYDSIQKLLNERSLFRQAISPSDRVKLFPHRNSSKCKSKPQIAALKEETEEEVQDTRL
How it was run: as §2

F236A-CFTR = F236A-CFTR (Homo sapiens, UniProt P13569, F236A)
Sequence of F236A-CFTR (P13569 whole entry F236A): as the sequence (P13569 whole entry S364A) above, with F236A, A364S counted along it
How it was run: as §1

[2] = target: R347D-CFTR (ΔR-CFTR background) (Homo sapiens, UniProt P13569, R347D); conditions: pH 7.4
Sequence of R347D-CFTR (ΔR-CFTR background) (P13569 1-633 R347D limits assumed): as the sequence (P13569 1-633 R347S limits assumed) above, with S347D counted along it
Sequence of R347D-CFTR (ΔR-CFTR background) (P13569 837-1480 limits assumed): as the sequence (P13569 837-1480 limits assumed) above
How it was run: as §2

S263A-CFTR = S263A-CFTR (Homo sapiens, UniProt P13569, S263A)
Sequence of S263A-CFTR (P13569 whole entry S263A): as the sequence (P13569 whole entry S364A) above, with S263A, A364S counted along it
How it was run: as §1

F229A-CFTR = F229A-CFTR (Homo sapiens, UniProt P13569, F229A)
Sequence of F229A-CFTR (P13569 whole entry F229A): as the sequence (P13569 whole entry S364A) above, with F229A, A364S counted along it
How it was run: as §1

Y304F-CFTR = Y304F-CFTR (Homo sapiens, UniProt P13569, Y304F)
Sequence of Y304F-CFTR (P13569 whole entry Y304F): as the sequence (P13569 whole entry S364A) above, with Y304F, A364S counted along it
How it was run: as §1

F931A-CFTR = F931A-CFTR (Homo sapiens, UniProt P13569, F931A)
Sequence of F931A-CFTR (P13569 whole entry F931A): as the sequence (P13569 whole entry S364A) above, with A364S, F931A counted along it
How it was run: as §1

[3] = CHO, read-out: Efficacy (% increase) of currents by GLPG1837

Sequence of N1138Y/G551D-CFTR (P13569 whole entry G551D/N1138Y): as the sequence (P13569 whole entry S364A) above, with A364S, G551D, N1138Y counted along it

For CC1(C)Cc2c(sc(NC(=O)c3ccn[nH]3)c2C(N)=O)C(C)(C)O1 [GLPG1837, N-(3-carbamoyl-5,5,7,7-tetramethyl-5,7-dihydro-4H-thieno[2,3-c]pyran-2-yl)-lH-pyrazole-5-carboxamide], the EC50 (N1138Y/G551D-CFTR) was 400 ± 100 nM, the ΔΔG (N1138Y/G551D-CFTR; GLPG1837, vs G551D) was 1.01 kcal/mol and the EC50 (S364A-CFTR) was 180 ± 10 nM. The Emax (S364A-CFTR; [3]) was 126 ± 5%, the “Effect of GLPG1837 on currents” value (R347C-CFTR; pH 5.5) was “effectively potentiates” and the “Percent of inhibition of currents by GLPG1837” value (R347C-CFTR; pH 7.4) was 16 ± 3%. For the same compound, the EC50 (S1141K/G551D-CFTR) was 260 ± 20 nM, the ΔΔG (S1141K/G551D-CFTR; GLPG1837, vs G551D) was 1.26 kcal/mol and the EC50 (Y304T-CFTR) was greater than 3000 nM. For the same compound, the Emax (Y304T-CFTR; [3]) was greater than 101%, the ΔΔG (Y304T-CFTR; GLPG1837, vs WT) was less than -1.45 kcal/mol and the “Relaxation time constant upon removal of GLPG1837” value (Y304T-CFTR; mean, n = 5) was 4.7 ± 0.8 s and < 5 s. The EC50 (S1141T/G551D-CFTR) was 1740 ± 310 nM, the ΔΔG (S1141T/G551D-CFTR; GLPG1837, vs G551D) was 0.136 kcal/mol and the EC50 (S1141R/G551D-CFTR) was 510 ± 130 nM. It also gave a ΔΔG (S1141R/G551D-CFTR; GLPG1837, vs G551D) of 0.863 kcal/mol, an EC50 (K190A-CFTR) of 80 ± 10 nM and an Emax (K190A-CFTR; [3]) of 61 ± 12%. For the same compound, the ΔΔG (K190A-CFTR; GLPG1837, vs WT) was 0.698 kcal/mol, the “Decrease of apparent affinity for GLPG1837 vs WT-CFTR” value (D924A-CFTR) was no less than 10 fold and the EC50 (D924A-CFTR) was greater than 3000 nM. For the same compound, the “Potentiating effect of GLPG1837” value (D924A-CFTR; 3 µM GLPG1837, microscopic recording) was “barely discerned any potentiating effects”, the ΔΔG (D924A-CFTR; GLPG1837, −RTln(EC50 mutant/EC50 WT)) was less than -1.45 kcal/mol and the EC50 (N1138L/G551D-CFTR) was 80 ± 20 nM. For the same compound, the Emax (N1138L/G551D-CFTR; [3]) was 253 ± 32%, the ΔΔG (N1138L/G551D-CFTR; GLPG1837, vs G551D) was 1.96 kcal/mol and the “Effect of GLPG1837 on currents” value [1] was “no effect”. For the same compound, the EC50 (F236A-CFTR) was 340 ± 140 nM, the Emax (F236A-CFTR; [3]) was 81 ± 14% and the ΔΔG (F236A-CFTR; GLPG1837, vs WT) was -0.16 kcal/mol. The “Effect of GLPG1837 on currents” value [2] was “no effect”, the EC50 (S263A-CFTR) was 270 ± 50 nM and the Emax (S263A-CFTR; [3]) was 148 ± 18%. The ΔΔG (S263A-CFTR; GLPG1837, vs WT) was -0.022 kcal/mol, the EC50 (F229A-CFTR) was 460 ± 70 nM and the Emax (F229A-CFTR; [3]) was 135 ± 26%. The ΔΔG (F229A-CFTR; GLPG1837, vs WT) was -0.337 kcal/mol, the EC50 (Y304F-CFTR) was 2280 ± 340 nM and the Emax (Y304F-CFTR; [3]) was 82 ± 12%. For the same compound, the ΔΔG (Y304F-CFTR; GLPG1837, vs WT) was -1.29 kcal/mol, the “Relaxation time constant upon removal of GLPG1837” value (Y304F-CFTR; mean, n = 5) was 5.5 ± 1.3 and the EC50 (F931A-CFTR) was 1140 ± 260 nM. The Emax (F931A-CFTR; [3]) was 83 ± 12%.

Reference: PMC6605684 (The Journal of General Physiology, 2019)
